In article PMC7549103 (ACS Medicinal Chemistry Letters, 2020):
Blank lines part the entries; values can stand above or below the compound they belong to.

Columns and labels:
eLogD7.4 = assay type: physicochemical; details: pH 7.4
[1] = Retest of activity over time; assay type: physicochemical
MOLT-4 cells [2] = assay: Cellular viability assay, MOLT-4 cells; assay type: cell-based, human
Method in brief: (§1)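 MOLT-4 is used as the BCL-XL-dependent human cancer cell line, and RS4;11 as the BCL-2-dependent line. Test compounds were tested in both lines in parallel.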

RS4;11 cells = assay: Cellular viability assay, RS4; assay type: cell-based; details: Homo sapiens, RS4-11, 48 h, read-out: RS4;11 EC50
Method in brief: as §1

[3] = Single dose pharmacokinetics in rats; assay type: in vivo, Sprague-Dawley rats; details: rat, single oral dose of 5 mg/kg
GST-BCL-XL = GST-BCL-XL (Homo sapiens, UniProt Q07817); assay type: binding; details: BCL-XL TR-FRET Ki ratio
GST-BCL-XL, sequence (Q07817 whole entry): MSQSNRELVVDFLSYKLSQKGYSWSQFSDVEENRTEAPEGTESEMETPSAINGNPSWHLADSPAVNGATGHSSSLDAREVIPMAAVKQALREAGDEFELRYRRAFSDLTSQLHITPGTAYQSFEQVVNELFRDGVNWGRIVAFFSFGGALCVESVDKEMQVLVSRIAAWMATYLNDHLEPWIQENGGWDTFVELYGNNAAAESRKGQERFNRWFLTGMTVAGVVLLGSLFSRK

MOLT-4 cells [4] = details: cytochrome c release, caspase-3/-7 activation, Annexin-V staining; cited from earlier work

Structure (SMILES): O=C(O)c1csc(N2CCc3cccc(C(=O)Nc4nc5ccccc5s4)c3C2)n1 [Compound 2]
eLogD7.4 (eLogD7.4): 3.02

Structure (SMILES): O=C(O)c1cccc(N2CCc3cccc(C(=O)Nc4nc5ccccc5s4)c3C2)n1 [Compound 3]
chromatographic logD (eLogD7.4): 2.85

Structure (SMILES): O=C(Nc1nc2ccccc2s1)c1cccc2c1CN(c1ccc(-c3ccn(Cc4ccccc4)c3)c(C(=O)O)n1)CC2 [Compound 5]
stability on storage (activity upon retest over time) [1]: lost activity upon retest over time

Structure (SMILES): Cc1c(-c2ccc(N3CCc4cccc(C(=O)Nc5nc6ccccc6s5)c4C3)nc2C(=O)O)cnn1CC12CC3CC(CC(C3)C1)C2 [Compound 13]
mechanism-based effects in MOLT-4 cells (MOLT-4 cells [4]): disrupted BCL-XL:BIM complexes and induced classical features of apoptosis
in vitro efficacy against MOLT-4, fold more potent than A-1155463 (1) (MOLT-4 cells [2]; 10% HS): 20 fold

Now from value to compound, other results behind:

EC50 (MOLT-4 cells [2]; Homo sapiens, MOLT-4, 48 h, read-out: MOLT-4 EC50, 10% HS, 48 hours): > 5 µM
Structure (SMILES): O=C(Nc1nc2ccccc2s1)c1cccc2c1CN(c1ccc(-c3cnn(Cc4ccccc4)c3)c(C(=O)O)n1)CC2 [Compound 6]

EC50 (RS4;11 cells): > 5 µM
Cmax-coverage (total drug exposure) of the cellular EC50 [3]: approximately 3 fold
Structure (SMILES): Cc1c(-c2ccc(N3CCc4cccc(C(=O)Nc5nc6ccccc6s5)c4C3)nc2C(=O)O)cnn1Cc1ccccc1 [Compound 10]
activity in cells (in words) (MOLT-4 cells [2]; MOLT-4 (and RS4;11) cells, 10% human serum): low micromolar activity

improvement in target affinity relative to parent 6 (GST-BCL-XL): ~11 fold
Structure (SMILES): Cc1nn(Cc2ccccc2)c(C)c1-c1ccc(N2CCc3cccc(C(=O)Nc4nc5ccccc5s4)c3C2)nc1C(=O)O [Compound 11]
